Laboratory results: ChEMBL document CHEMBL4513216, “Probing the Open Global Health Chemical Diversity Library for Multistage-Active Starting Points for Next-Generation Antimalarials” (ACS Infect Dis, 2020)

Assay: Toxicity liver stage against HepG2, at 10uM
Type: cell-based
Parameters: test concentration 10 uM, cell line HepG2-A16-CD81EGFP
Details: human, HepG2-A16-CD81EGFP cells; read-out: INHIBITION
Summary of the method: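 Uninfected HepG2-A16-CD81EGFP cells, 3 × 10^3 per well, 1536-well, plated on prespotted compound at 10 μM final, parasite-free screening media added to match infected plates; puromycin 10 μM positive, DMSO 0.5% negative; run in parallel with 48 h PbLuc assay at 37 °C, 5% CO2; viability by CellTiter-Glo luminescence, normalized to controls.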

SMILES | cytotoxicity at 10 µM [%]
O=C(Nc1ccccc1)[C@H]1O[C@H](CCN2CCNCC2)CC[C@@H]1O | -7.49
COc1ccc(S(=O)(=O)NCC(c2cccn2C)N(C)C)c(C)c1 (stereo unspecified) | 7.78
CC(=O)c1ccc(S(=O)(=O)Nc2cnn(C3CCOCC3)c2)cc1 | -2.25
COCCNC(=O)c1cn(C(C)(C)C)c2ncccc12 | 2.74
CN1CCCC1c1ccnc(-c2ccccc2)n1 (stereo unspecified) | 2.77
Cc1cccc(CNC(Cc2ccsc2)c2nccs2)n1 (stereo unspecified) | 2.83
O=C(C1CCC1)N1CCOc2cccc(F)c21 | 0.877
CC(C)(C)c1cc(NC(=O)CN(Cc2cccs2)Cc2cccs2)on1 | 14.2
CCCc1c(C(=O)N2CCN(Cc3ccccn3)CC2)cnn1C | -1.96
COc1cccc(COC(C)C(=O)N(C)Cc2nnc3n2CCC3)c1 (stereo unspecified) | 6.32
O=C(CCNC(=O)N1CCC(c2ccccc2)C1)N1CCCCC1 (stereo unspecified) | -3.41
O=C(COC1CCCC1)NCCCn1nc2ccccn2c1=O | 5.78
O=C(Nc1nncs1)N(Cc1cccc(F)c1)C1CC1 | 47.6
CC1CN(C(=O)c2ccn(C)c(=O)c2)c2ccccc2NC1=O (stereo unspecified) | 2.94
COc1ccc(Cl)cc1-c1cc(NC(=O)C2COCCO2)[nH]n1 (stereo unspecified) | -29.1
NC(=O)NC(=O)CNC1(c2ccc(Cl)cc2)CCC1 | 9.23
Cc1ccc(-n2nc(C)cc2N)nn1 | 16
COCCOc1cc(C(=O)N2CC(C)c3ccccc32)ccn1 (stereo unspecified) | 2.16
CCc1nsc(N2CCn3c(nnc3C(F)(F)F)C2)n1 | -0.657
Cc1cc(C)c(CNc2ncnc3ccsc23)c(=O)[nH]1 | 15.9
Clc1ccc(CN2CCN(Cn3nccc3-c3cccnc3)CC2)s1 | 8.64
CCN(CC)C(=O)c1ccc(NC(=O)CNc2ccc(F)cc2Cl)cc1 | -5.31
Cc1nnsc1CNC(=O)c1ccc2c(c1)nc(N1CCOCC1)n2C | -13.8

SMILES | cytotoxicity at 10 µM [%]
COCc1noc(-c2ccc(N(C)Cc3ncccc3C)nc2)n1 | -0.0612
CCCn1ncc(C(=O)NCc2n[nH]c3c2CCCCC3)c1C | 8.72
COCCc1noc(Cn2ccc3ncccc3c2=O)n1 | -2.59
CC(C)(O)CCc1cccc(C(=O)NCCC2CCOC2)c1 (stereo unspecified) | -1.94
Cn1c(N2CCOCC2)nc2cc(C(=O)N3CCCOCC3)ccc21 | -1.29
Cc1ccc(F)c(OC2(C(=O)O)CCN(C(=O)c3ccco3)CC2)c1 | 5.99
Cn1cc(-c2cc(C(F)F)n3nc(CCC(=O)O)nc3n2)cn1 | 1.61
Cn1ccnc1CN1CCCN(C(=O)c2ccc(O)nc2)CC1 | -26.3
O=C(CN1CCN(c2nccs2)CC1)Nc1cccnc1 | -4.23
Cc1cccc(-c2ccc(C(=O)NCC3CCCOC3)c(=O)[nH]2)c1 (stereo unspecified) | -15.7
Cc1occc1CNC(=O)N1CCC(Cc2cnn(C)c2)C1 (stereo unspecified) | -11.1
Cc1cc(CN2CCN(C(=O)NCc3ccc(C)s3)CC2)on1 | -4.56
CC(C)c1noc(CN2CCC(c3ccnn3CCO)CC2)n1 | -18.6
Clc1ccc(-c2nc(CN3CCCC3Cn3cncn3)co2)cc1 (stereo unspecified) | -1.66
COc1ncccc1CNC(=O)N1CCCC1c1ccsc1 (stereo unspecified) | -15.9
Cc1cc(C)n(C2CN(CC(O)c3ccc(C(F)(F)F)cc3)C2)n1 (stereo unspecified) | -5.94
CC(C)C(=O)NCc1ccc(N2CCCC2)nc1 | -18.4
CCCc1nc(C)c(C(=O)NCCNc2ncccc2C#N)s1 | -19.5
Cc1ccc2c(c1)C(NC(=O)N(C)C)CC21CCN(C)CC1 (stereo unspecified) | 10.4
Cc1ccc(C(N)c2cccc(S(C)(=O)=O)c2)c(C)c1 (stereo unspecified) | -6.44
Cn1cc(N2CC3(CCN(CC4CCOCC4)CC3)OCC2=O)cn1 | -9.29
O=C([C@@H]1C[C@@H]2CCN(C3CCOCC3)C[C@@H]2O1)N1CCCC1 | 6.81
CNc1nc2cn(C3CCCC3)c(=O)c-2c[nH]1 | 7.17
